Experimental data gathered from unrelated publications.
Protocols differ between the studies behind these lines.
Target: Serine/threonine-protein kinase pim-3 (PIM3, Homo sapiens, UniProt Q86V86)

| SMILES | assay | setting | measurement | value |
| --- | --- | --- | --- | --- |
| CC(C)(O)[C@H]1CC[C@H](Nc2ccc3ncc(-c4cccc(C(F)(F)F)c4)n3n2)CC1 | enzyme activity, inhibitor | 1 µM | remaining activity | 3.14% |
| O=c1nc(-c2ccccn2)sc2ccccc12 | binding, competition with immobilised ligand | 1 µM | remaining binding | 100% |
| Cc1cc(NC(=O)c2cccc3cc(-c4cccc5[nH]nc(N)c45)ccc23)ccc1F | enzyme activity, inhibitor | 0.1 µM | activity vs control | 113% |
| CN(C)C(=O)Cn1cc(-c2nc([C@@](C)(c3ccc(-c4cnc(N)nc4)cc3)C3CC3)no2)cn1 | cell-free assay, competition with immobilised ligand | 1 µM | remaining binding | 96% |
| Cn1c2c(c3ccc(Cl)c(Cl)c31)C(C#N)C1(CCNCC1)NC2=O (racemic) | thermal stability, DSF | 10 µM | ΔTm | > 8 °C |
| O=C(O)[C@@H]1[C@@H](Cn2nnc3ccccc3c2=O)CC[C@H]1C(=O)c1ccc(OCCC2CCOCC2)cc1 | cell-free assay, competition with immobilised ligand | 1 µM | remaining binding | 84% |
| O=C1Nc2ccc(Cl)cc2C1=Cc1cc(Cl)c(O)c(Cl)c1 | cell-free assay | 0.5 µM | remaining signal | 14.5% |
| Nc1nc(NC2CCCCC2)sc1C(=O)c1ccccc1 | enzyme activity, inhibitor | 10 µM | remaining activity | 69% |
| CNC(=O)c1cc(Oc2ccc(NC(=O)Nc3ccc(Cl)c(C(F)(F)F)c3)cc2)ccn1 | enzyme activity, inhibitor | 10 µM | inhibition | -16% |
| Nc1ncnc2occ(-c3ccc(NC(=O)Nc4cc(C(F)(F)F)ccc4F)cc3)c12 | cell-free assay, inhibitor | 20 µM | remaining signal | 79% |
| COc1cc(Cl)c(C(=O)N[C@@H](CN[C@H]2CC[C@@H](N)CC2)Cc2ccc(C#N)cc2)cc1-c1ccc(CN[C@H](C)c2ccc(C)cc2)o1 | enzyme activity, inhibitor | 1 µM | remaining activity | 84% |
| O=C(N1CCS(=O)(=O)CC1)N1C[C@H](c2ccc(OC(F)(F)F)cc2)C[C@H](c2nc(C3CC3)no2)C1 | cell-free assay, competition with immobilised ligand | 1 µM | remaining binding | 100% |
| CC(C)(C)c1nc2c(s1)c1nc(N)ncc1c1ccc(NS(=O)(=O)c3c(F)cccc3F)c(F)c12 | enzyme activity, inhibitor, radiometric | 1 µM | remaining activity | 105% |
| CCCS(=O)(=O)Nc1ccc(F)c(C(=O)c2c[nH]c3ncc(-c4ccc(Cl)cc4)cc23)c1F | enzyme activity, inhibitor | 1 µM | inhibition | < 10% |
| Cc1ccc(C(=O)NCc2ccsc2)cc1C#Cc1cn(C(C)C)c2ncnc(N)c12 | enzyme activity, inhibitor | 1 µM | activity vs control | 85% |
| O=C(CSc1nc2nccnc2c(=O)n1CCc1ccccc1)Nc1nccs1 | enzyme activity, inhibitor | 10 µM | inhibition | -7% |
| Cc1noc([C@H]2C[C@@H](c3ccc(C(F)(F)F)cc3)CN(C(=O)N3CCS(=O)(=O)C3)C2)n1 | cell-free assay, competition with immobilised ligand | 1 µM | remaining binding | 91% |
| CN(c1ncccc1CNc1nc(Nc2ccc3c(c2)CC(=O)N3)ncc1C(F)(F)F)S(C)(=O)=O | enzyme activity, inhibitor | 1 µM | inhibition | 21.2% |
| CS(=O)(=O)N1CCCC(NC(=O)[C@H](CCC2CCCCC2)NC(=O)c2ccc(CNC(=O)c3cnc4ccccn34)cc2)C1 (stereo partly drawn) | cell-free assay, competition with immobilised ligand | 0.1 µM | remaining binding | 99% |
| Cc1ccc(Nc2nccc(N(C)c3ccc4c(C)n(C)nc4c3)n2)cc1S(N)(=O)=O | enzyme activity, inhibitor | 0.5 µM | remaining activity | 81.6% |
| Oc1cccc(-c2nc(N3CCOCC3)c3oc4ncccc4c3n2)c1 | enzyme activity, inhibitor | 10 µM | remaining activity | 41% |
| CC(C)(C)C(=O)c1sc(NC2CCCCC2)nc1N | enzyme activity, inhibitor | 10 µM | remaining activity | 82% |
| O=C1NC(=O)c2cc(Nc3ccc(F)cc3)c(Nc3ccc(F)cc3)cc21 | cell-free assay | 0.5 µM | remaining signal | 105% |
| Cc1cc(-n2nc(Cc3cc(F)cc(C(F)(F)F)c3)nc2C)ccc1C(N)=O | cell-free assay, competition with immobilised ligand | 1 µM | remaining binding | 100% |
| COc1cc(Nc2cnc(C#N)c(O[C@H](C)CN(C)C)n2)ncc1-c1cnn(C)c1 | enzyme activity, inhibitor, radiometric | 1 µM | remaining activity | 58% |
| Cc1sc(C(=O)NC2COC2)cc1-n1cc(NC(=O)Nc2c(F)cccc2Cl)cn1 | enzyme activity, inhibitor | 10 µM | remaining activity | 129% |
| CC1=C(C#N)C(c2ccc3c(c2)c(NC(=O)c2ccccc2C)nn3C)C(C#N)=C(C)N1 | cell-free assay, competition with immobilised ligand | 1 µM | remaining binding | 100% |
